Data as given in ChEMBL document CHEMBL1154606 (J Med Chem, 2009).
Where a SMILES comes first, the peptide text is derived from it. [ ]: non-standard residue; d: D form. NMeF = CN[C@@H](Cc1ccccc1)C(=O)O

Tests used:
Neuromedin-K receptor [1] = target: T1, Neuromedin-K receptor (Homo sapiens, UniProt P29371); experiment: Antagonist activity at wild type human NK3 receptor expressed in HEK293 cells assessed as inhibition of [MePhe7]NKB-induced accumulation of [3H]inositol phosphate; assay type: functional, cell-based; conditions: read-out: pA2 (converted)
T1 sequence (P29371 whole entry): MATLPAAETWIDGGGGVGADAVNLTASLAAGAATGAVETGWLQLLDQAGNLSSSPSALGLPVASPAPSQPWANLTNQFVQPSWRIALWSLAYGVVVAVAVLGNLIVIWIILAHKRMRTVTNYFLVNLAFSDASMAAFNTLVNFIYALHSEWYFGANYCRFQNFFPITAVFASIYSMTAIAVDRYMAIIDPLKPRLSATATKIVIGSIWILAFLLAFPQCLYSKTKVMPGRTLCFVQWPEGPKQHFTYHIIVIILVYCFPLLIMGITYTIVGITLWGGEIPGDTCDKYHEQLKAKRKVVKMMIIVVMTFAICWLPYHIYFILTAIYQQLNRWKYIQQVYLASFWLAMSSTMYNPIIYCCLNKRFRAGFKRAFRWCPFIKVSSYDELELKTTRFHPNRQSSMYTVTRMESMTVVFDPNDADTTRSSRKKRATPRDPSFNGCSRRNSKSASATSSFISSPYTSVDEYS
Summary of the method: (§1)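 HEK293 cells transiently transfected with NK3 receptor, labeled with myo-[³H]-inositol and assayed 48 h post-transfection in HBSS/HEPES pH 7.4 with 8 mM LiCl. Fixed antagonist concentrations were preincubated 20 min at 37 °C, then [MePhe⁷]NKB (0.1 nM–10 μM) was added for 45 min at 37 °C. [³H]IP was captured on yttrium silicate beads. Agonist EC50 shifts gave dose ratios for Schild regression. Six curves from three transfections.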

Substance-K receptor [2] = target: T2, Substance-K receptor (Homo sapiens, UniProt P21452); experiment: Displacement of [3H]SR48968 from human recombinant NK2 receptor expressed in HEK293 cells; assay type: cell-based
T2 sequence (P21452 whole entry): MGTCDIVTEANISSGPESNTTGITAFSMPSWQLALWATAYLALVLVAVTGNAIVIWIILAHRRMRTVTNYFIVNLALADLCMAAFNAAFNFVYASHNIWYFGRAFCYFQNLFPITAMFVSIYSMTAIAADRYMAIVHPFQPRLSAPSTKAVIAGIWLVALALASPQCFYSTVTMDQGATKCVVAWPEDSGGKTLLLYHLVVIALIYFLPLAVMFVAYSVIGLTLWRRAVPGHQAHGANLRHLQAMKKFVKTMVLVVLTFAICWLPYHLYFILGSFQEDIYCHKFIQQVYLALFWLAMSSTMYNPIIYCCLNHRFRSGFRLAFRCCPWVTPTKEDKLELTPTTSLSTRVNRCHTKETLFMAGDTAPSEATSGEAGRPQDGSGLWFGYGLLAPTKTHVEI
Summary of the method: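 hNK2 membranes from transient HEK293 (2.5 μg protein/well) in 50 mM Tris-HCl, 3 mM MnCl2, 4 μg/mL chymostatin, 0.04% BSA, pH 7.4. Incubated with 0.32 nM [³H]SR 48968 plus 10 inhibitor concentrations (0.0003–10 μM) for 75 min at RT. Ki by Cheng-Prusoff; three experiments in duplicate.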

Neuromedin-K receptor [3] = target: T3, Neuromedin-K receptor (Cavia porcellus, UniProt P30098); experiment: Displacement of [3H]osanetant from guinea pig recombinant NK3 receptor expressed in HEK293 cells; assay type: cell-based
T3 sequence (P30098 whole entry): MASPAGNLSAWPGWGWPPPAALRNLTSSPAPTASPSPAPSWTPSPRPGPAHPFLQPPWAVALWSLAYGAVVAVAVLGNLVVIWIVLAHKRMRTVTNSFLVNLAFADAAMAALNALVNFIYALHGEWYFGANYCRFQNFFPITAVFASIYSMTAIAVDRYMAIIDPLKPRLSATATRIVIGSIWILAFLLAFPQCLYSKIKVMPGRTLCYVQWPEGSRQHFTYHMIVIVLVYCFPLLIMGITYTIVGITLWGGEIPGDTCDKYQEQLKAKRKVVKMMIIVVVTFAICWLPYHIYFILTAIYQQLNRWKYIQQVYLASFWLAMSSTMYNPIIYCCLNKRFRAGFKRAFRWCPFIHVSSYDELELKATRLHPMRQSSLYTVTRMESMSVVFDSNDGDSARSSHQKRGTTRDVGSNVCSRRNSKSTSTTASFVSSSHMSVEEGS
Summary of the method: (§2)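 Membranes from transiently transfected HEK293 cells (5 μg protein/well) in 50 mM Tris-HCl, 4 mM MnCl2, 1 μM phosphoramidon, 0.1% BSA, pH 7.4. Nonspecific binding defined with 10 μM competitor. Filtered on GF/C. Ki by Cheng-Prusoff; three experiments in duplicate.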

Neuromedin-K receptor [4] = target: T1, Neuromedin-K receptor; experiment: Displacement of [3H]osanetant from human recombinant NK3 receptor expressed in HEK293 cells; assay type: cell-based
Summary of the method: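 Membranes from transiently transfected HEK293 cells (5 μg protein/well) in 50 mM Tris-HCl, 4 mM MnCl2, 1 μM phosphoramidon, 0.1% BSA, pH 7.4. […] Nonspecific binding defined with 10 μM competitor. Filtered on GF/C. Ki by Cheng-Prusoff; three experiments in duplicate.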

Neuromedin-K receptor [5] = target: T4, Neuromedin-K receptor (Cavia porcellus, UniProt P30098); experiment: Displacement of [3H]osanetant from guinea pig recombinant NK3 receptor A1142.58T expressed in HEK293 cells; assay type: cell-based; summary of the method: as §2
Neuromedin-K receptor [6] = target: T4, Neuromedin-K receptor; experiment: Antagonist activity at […] guinea pig NK3 receptor A1142.58T mutant expressed in HEK293 cells assessed as inhibition of [MePhe7]NKB-induced accumulation of [3H]inositol phosphate; assay type: functional, cell-based; summary of the method: as §1
Neuromedin-K receptor [7] = target: T3, Neuromedin-K receptor; experiment: Antagonist activity at wild type guinea pig NK3 receptor expressed in HEK293 cells assessed as inhibition of [MePhe7]NKB-induced accumulation of [3H]inositol phosphate; assay type: functional, cell-based; conditions: read-out: pA2 (converted); summary of the method: as §1
Substance-P receptor = Substance-P receptor (Homo sapiens, UniProt P25103); experiment: Displacement of [3H]substance P from human recombinant NK1 receptor expressed in HEK293 cells; assay type: cell-based
Summary of the method: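 hNK1 membranes from transient HEK293 (2.5 μg protein/well) in 50 mM HEPES, 3 mM MnCl2, 2 μM phosphoramidon, 16.8 μM leupeptin, 0.04% BSA, pH 7.4. Incubated with 0.6 nM [³H]substance P plus 10 inhibitor concentrations (0.0003–10 μM) for 75 min at RT. Nonspecific binding defined with 10 μM CP-96,345. Ki by Cheng-Prusoff; three experiments in duplicate.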

[8] = target: T5, Neuromedin-K receptor (Cavia porcellus) (UniProt P30098); conditions: HEK293
T5 sequence (whole entry): T3 sequence (P30098 whole entry)

[9] = target: T5, Neuromedin-K receptor (Cavia porcellus); conditions: HEK293; remark: listed apart in the source
[10] = target: T6, Neuromedin-K receptor (Homo sapiens) (UniProt P29371); conditions: HEK293
T6 sequence (whole entry): T1 sequence (P29371 whole entry)

[11] = system: Neurokinin 3 receptor (Cavia porcellus); experiment: Equilibrium binding affinity to guinea pig NK3 receptor A1142.58T mutant expressed in HEK293 cells
[12] = target: T6, Neuromedin-K receptor (Homo sapiens); conditions: HEK293; remark: listed apart in the source
Substance-K receptor [13] = target: T2, Substance-K receptor; experiment: Binding affinity to human NK2 receptor
Neuromedin-K receptor [14] = target: T1, Neuromedin-K receptor; experiment: Binding affinity to human NK3 receptor
Neuromedin-K receptor [15] = target: T3, Neuromedin-K receptor; experiment: Agonist activity at guinea pig NK3 receptor expressed in cells assessed as accumulation of [3H]inositol phosphate; assay type: functional, cell-based
Summary of the method: (§3)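 At 48 h, preincubated 10 min at RT in HBSS/20 mM HEPES pH 7.4 with 8 mM LiCl, then stimulated with [MePhe⁷]NKB (0.1 nM–10 μM) for 45 min at 37 °C. Inositol phosphates were extracted with formic acid, captured on yttrium silicate beads and counted. EC50 and Hill slope were derived.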

Neuromedin-K receptor [16] = target: T1, Neuromedin-K receptor; experiment: Agonist activity at human NK3 receptor expressed in cells assessed as accumulation of [3H]inositol phosphate; assay type: functional, cell-based; summary of the method: as §3

Sequence of Substance-P receptor (P25103 whole entry): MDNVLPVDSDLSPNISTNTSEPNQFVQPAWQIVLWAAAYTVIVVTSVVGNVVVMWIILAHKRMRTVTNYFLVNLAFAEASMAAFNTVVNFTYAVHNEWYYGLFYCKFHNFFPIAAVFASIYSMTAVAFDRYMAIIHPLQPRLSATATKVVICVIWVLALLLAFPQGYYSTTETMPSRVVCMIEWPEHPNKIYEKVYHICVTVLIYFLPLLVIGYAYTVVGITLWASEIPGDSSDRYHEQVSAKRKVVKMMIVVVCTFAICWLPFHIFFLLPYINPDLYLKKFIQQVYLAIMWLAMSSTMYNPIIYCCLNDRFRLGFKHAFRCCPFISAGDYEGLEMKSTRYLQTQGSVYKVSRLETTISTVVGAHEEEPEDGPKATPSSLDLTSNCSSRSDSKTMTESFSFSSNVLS

| Structure (SMILES) | Kb (Neuromedin-K receptor [1]) [nM] | Ki (Substance-K receptor [2]) [nM] | Ki (Neuromedin-K receptor [3]) [nM] | Ki (Neuromedin-K receptor [4]) [nM] | Ki (Neuromedin-K receptor [5]) [nM] | pA2 (Neuromedin-K receptor [6]) | Kb (Neuromedin-K receptor [7]) [nM] | Ki (Substance-P receptor) [nM] | T1/2 [8] [min] | T1/2 [9] [min] | T1/2 [10] [min] | Kd [11] [nM] | T1/2 [12] [min] | Ki (Substance-K receptor [13]) [nM] | Ki (Neuromedin-K receptor [14]) [nM] | EC50 (Neuromedin-K receptor [15]) [nM] | EC50 (Neuromedin-K receptor [16]) [nM] |
| --- | --- | --- | --- | --- | --- | --- | --- | --- | --- | --- | --- | --- | --- | --- | --- | --- | --- |
| CC(=O)N(C)C1CCN(CCC(C)(C(=O)N(C)Cc2ccccc2Cl)c2ccc(Cl)c(Cl)c2)CC1 (stereo unspecified) | 18.2 | 953 | 8 | 10.4 | 11.9 | 7.53 | 24 | 70.9 |  |  |  |  |  |  |  |  |  |
| CC(=O)N(C)C1(c2ccccc2)CCN(CCC[C@]2(c3ccc(Cl)c(Cl)c3)CCCN(C(=O)c3ccccc3)C2)CC1 [OSANETANT] |  |  |  |  |  |  |  |  | 10.2 | 31.5 | 10.1 | 0.08 | 4.01 |  |  |  |  |
| CN(Cc1ccc(F)c(C(F)(F)F)c1)C(=O)C(C)(CCN1CCC(N2CCCC2=O)CC1)c1ccc(Cl)c(Cl)c1 (stereo unspecified) | 8.91 | 109 | 1.6 | 0.8 | 1.8 | 7.96 |  | 182 |  |  |  |  |  |  |  |  |  |
| CC(=O)N(C)C1CCN(CCC(C)(C(=O)N(C)Cc2ccc(F)c(C(F)(F)F)c2)c2ccc(Cl)c(Cl)c2)CC1 (stereo unspecified) | 7.76 | 515 | 3.5 | 3.1 | 2.7 | 7.83 |  | 152 |  |  |  |  |  |  |  |  |  |
| CSCC[C@H](NC(=O)[C@H](CC(C)C)NC(=O)CNC(=O)[C@H](Cc1ccccc1)N(C)C(=O)[C@H](Cc1ccccc1)NC(=O)[C@H](Cc1ccccc1)NC(=O)[C@H](CC(=O)O)NC(=O)[C@H](Cc1cnc[nH]1)NC(=O)[C@H](CCSC)NC(=O)[C@@H](N)CC(=O)O)C(N)=O (H-DMHDFF[NMeF]GLM-NH2) |  |  |  |  |  |  |  |  |  |  |  |  |  | 1600 | 0.3 | 0.6 | 0.6 |
